# Measurements reported in ChEMBL document CHEMBL3612021, “Structure-kinetics relationships of Capadenoson derivatives as adenosine A1 receptor agonists” (Eur J Med Chem, 2015).
# Biological target: T1, Adenosine receptor A1 (Homo sapiens) (UniProt P30542)
# T1 sequence (whole entry): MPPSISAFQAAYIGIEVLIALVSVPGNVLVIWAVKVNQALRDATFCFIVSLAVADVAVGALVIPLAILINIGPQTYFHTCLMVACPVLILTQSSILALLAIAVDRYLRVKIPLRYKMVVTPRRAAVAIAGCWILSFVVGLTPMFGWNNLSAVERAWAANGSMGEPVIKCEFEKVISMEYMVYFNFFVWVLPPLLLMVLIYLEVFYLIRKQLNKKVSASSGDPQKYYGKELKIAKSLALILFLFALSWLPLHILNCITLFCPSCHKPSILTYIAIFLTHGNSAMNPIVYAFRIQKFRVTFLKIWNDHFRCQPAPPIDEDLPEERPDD
# Assay: Displacement of [3H]DPCPX from human adenosine A1 receptor expressed in CHO cell membranes assessed as kinetic rate index by measuring ratio of binding at earlier and later time points by competition association assay
# Summary of the method: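 Dual-point competition association assay with [3H]DPCPX on CHO membranes stably expressing hA1. Specific binding is read at two time points in the presence of the test ligand. KRI is the ratio of binding at the earlier to the later time point (n = 2; both values reported).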
row,Ratio,Structure (SMILES)
1,1.22,COc1ccc(-c2nc(CSc3nc(N)c(C#N)c(-c4ccc(OC)cc4)c3C#N)cs2)cc1
2,1.25,COc1ccc(-c2c(C#N)c(N)nc(SCc3csc(-c4ccc(C)cc4)n3)c2C#N)cc1

# Biological target: T1, Adenosine receptor A1 (Homo sapiens)
# Assay: Displacement of [3H]DPCPX from human adenosine A1 receptor expressed in CHO cell membranes at 1 uM by competition association assay
row,Structure (SMILES),inhibition
1,N#Cc1c(-c2ccc3c(c2)OCO3)cc(SCc2csc(-c3ccc(Cl)cc3)n2)nc1NC1CC1,> 80%
2,N#Cc1c(N)nc(SCc2csc(-c3ccc(Cl)cc3)n2)nc1-c1ccc(O)cc1,> 80%
3,COc1ccc(-c2nc(CSc3nc(N)c(C#N)c(-c4ccc(O)cc4)c3C#N)cs2)cc1,> 80%
4,N#Cc1c(NCC(c2ccccc2)c2ccccc2)nc(SCc2csc(-c3ccc(Cl)cc3)n2)nc1-c1ccc2c(c1)OCO2,< 80%
5,N#Cc1c(N)nc(SCc2csc(-c3ccccc3F)n2)c(C#N)c1-c1ccc(O)cc1,> 80%
6,N#Cc1c(NCCc2ccccc2)nc(SCc2csc(-c3ccc(Cl)cc3)n2)nc1-c1ccc2c(c1)OCO2,< 80%
7,N#Cc1c(NC2CCCCC2)nc(SCc2csc(-c3ccc(Cl)cc3)n2)nc1-c1ccc2c(c1)OCO2,< 80%
8,N#Cc1c(N)nc(SCc2coc(-c3ccc(F)cc3)n2)c(C#N)c1-c1ccc(O)cc1,> 80%
9,Cc1ccc(-c2nc(CSc3nc(N)c(C#N)c(-c4ccc5c(c4)OCO5)n3)cs2)cc1,> 80%
10,CCCCNc1nc(SCc2csc(-c3ccc(Cl)cc3)n2)nc(-c2ccc3c(c2)OCO3)c1C#N,< 80%
11,N#Cc1c(N)nc(SCc2coc(-c3ccc(F)cc3)n2)nc1-c1ccc2c(c1)OCO2,> 80%
12,N#Cc1c(N)nc(SCc2nc(-c3ccc(Cl)cc3)sc2Cl)c(C#N)c1-c1ccc2c(c1)OCO2,> 80%
13,N#Cc1c(N)nc(SCc2coc(-c3ccc(Cl)cc3)n2)nc1-c1ccc2c(c1)OCO2,> 80%
14,N#Cc1c(N)nc(SCc2coc(-c3cccc(F)c3)n2)c(C#N)c1-c1ccc(O)cc1,> 80%
15,CC(=O)Nc1ccc(-c2nc(SCc3cccc(CCC(=O)N4CCN(C)CC4)n3)nc(N)c2C#N)cc1,< 80%
16,N#Cc1c(NC2CCCC2)nc(SCc2csc(-c3ccc(Cl)cc3)n2)nc1-c1ccc2c(c1)OCO2,< 80%
17,N#Cc1c(N)nc(SCc2csc(-c3ccccc3)n2)c(C#N)c1-c1ccc(O)cc1,> 80%
18,N#Cc1c(N)nc(SCc2csc(-c3cccc(F)c3)n2)c(C#N)c1-c1ccc(O)cc1,> 80%
19,N#Cc1c(N)nc(SCc2csc(-c3ccc(Br)cc3)n2)nc1-c1ccc2c(c1)OCO2,> 80%
20,CC(C)Nc1nc(SCc2csc(-c3ccc(Cl)cc3)n2)nc(-c2ccc3c(c2)OCO3)c1C#N,< 80%

row,Structure (SMILES),inhibition
1,N#Cc1c(N)nc(SCc2csc(-c3cccc(F)c3)n2)nc1-c1ccc2c(c1)OCO2,> 80%
2,CCNc1nc(SCc2csc(-c3ccc(Cl)cc3)n2)cc(-c2ccc3c(c2)OCO3)c1C#N,> 80%
3,CCNCCN1CCN(C(=O)CCc2cccc(CSc3nc(N)c(C#N)c(-c4ccc(NC(C)=O)cc4)n3)n2)CC1,< 80%
4,N#Cc1c(N)nc(SCc2csc(C3CCCCC3)n2)nc1-c1ccc2c(c1)OCO2,> 80%
5,N#Cc1c(N)nc(SCc2csc(-c3ccc(I)cc3)n2)nc1-c1ccc2c(c1)OCO2,> 80%
6,N#Cc1c(N)nc(SCc2csc(-c3ccccc3Cl)n2)c(C#N)c1-c1ccc(O)cc1,> 80%
7,N#Cc1c(N)nc(SCc2csc(-c3ccc4c(c3)OCO4)n2)nc1-c1ccc2c(c1)OCO2,> 80%
8,CN(C)CCNc1nc(SCc2csc(-c3ccc(Cl)cc3)n2)nc(-c2ccc3c(c2)OCO3)c1C#N,< 80%
9,N#Cc1c(N)nc(SCc2coc(-c3cccc(F)c3)n2)nc1-c1ccc2c(c1)OCO2,> 80%
10,N#Cc1c(N)nc(SCc2csc(-c3ccc(Br)cc3)n2)c(C#N)c1-c1ccc(O)cc1,> 80%
11,N#Cc1c(N)nc(SCc2csc(-c3ccc(F)cc3)n2)c(C#N)c1-c1ccc(O)cc1,> 80%
12,N#Cc1c(N)nc(SCc2csc(-c3ccc(Cl)c(Cl)c3)n2)nc1-c1ccc2c(c1)OCO2,> 80%
13,N#Cc1c(N)nc(SCc2csc(-c3ccc(Cl)c(Cl)c3)n2)c(C#N)c1-c1ccc(O)cc1,> 80%
14,CC(=O)Nc1ccc(-c2nc(SCc3cccc(CCC(=O)N4CCN(CCN5CCCC5)CC4)n3)nc(N)c2C#N)cc1,< 80%
15,N#Cc1c(N)nc(SCc2csc(-c3ccc(F)cc3)n2)nc1-c1ccc2c(c1)OCO2,> 80%
16,CC(=O)Nc1ccc(-c2nc(SCc3cccc(CCC(=O)N(C)CCN(C)C)n3)nc(N)c2C#N)cc1,< 80%
17,COc1ccc(-c2c(C#N)c(N)nc(SCc3csc(-c4ccc(C)cc4)n3)c2C#N)cc1,> 80%
18,COc1ccc(-c2nc(SCc3coc(-c4cccc(F)c4)n3)nc(N)c2C#N)cc1,< 80%
19,CC(=O)Nc1ccc(-c2nc(SCc3cccc(CCC(=O)N4CCN(CCN(C(C)C)C(C)C)CC4)n3)nc(N)c2C#N)cc1,< 80%
20,N#Cc1c(N)nc(SCc2csc(N3CCOCC3)n2)nc1-c1ccc2c(c1)OCO2,> 80%

# The remaining lines, values ahead:
row,inhibition,Structure (SMILES)
1,> 80%,COc1ccc(-c2nc(CSc3nc(N)c(C#N)c(-c4ccc5c(c4)OCO5)n3)cs2)cc1
2,> 80%,N#Cc1c(N)nc(SCc2csc(-c3ccccc3F)n2)nc1-c1ccc2c(c1)OCO2
3,< 80%,CCOc1ccc(-c2nc(SCc3csc(-c4ccc(Cl)cc4)n3)nc(N)c2C#N)cc1
4,> 80%,N#Cc1c(N)nc(SCc2csc(-c3ccc(Cl)cc3)n2)nc1-c1ccc(OCCO)cc1
5,< 80%,N#Cc1c(NCCCCc2ccccc2)nc(SCc2csc(-c3ccc(Cl)cc3)n2)nc1-c1ccc2c(c1)OCO2
6,> 80%,N#Cc1c(N)nc(SCc2cscn2)nc1-c1ccc2c(c1)OCO2
7,> 80%,N#Cc1c(N)nc(SCc2csc(-c3ccc(Cl)cc3)n2)nc1-c1ccccc1
8,> 80%,N#Cc1c(N)nc(SCc2csc(-c3cccc(Cl)c3)n2)nc1-c1ccc2c(c1)OCO2
9,> 80%,CC(=O)Nc1ccc(-c2nc(SCc3csc(-c4ccc(Cl)cc4)n3)nc(N)c2C#N)cc1
10,> 80%,N#Cc1c(N)nc(SCc2csc(-c3ccc(Cl)cc3)n2)nc1-c1ccc(OC(F)(F)F)cc1
11,< 80%,CC(C)CCNc1nc(SCc2csc(-c3ccc(Cl)cc3)n2)nc(-c2ccc3c(c2)OCO3)c1C#N
12,< 80%,CCC(CC)Nc1nc(SCc2csc(-c3ccc(Cl)cc3)n2)nc(-c2ccc3c(c2)OCO3)c1C#N
13,> 80%,N#Cc1c(N)nc(SCc2csc(-c3ccccc3)n2)nc1-c1ccc2c(c1)OCO2
14,> 80%,N#Cc1c(N)nc(SCc2csc(-c3cccc(Cl)c3)n2)c(C#N)c1-c1ccc(O)cc1
15,> 80%,N#Cc1c(N)nc(SCc2nc(-c3ccc(Cl)cc3)sc2Br)c(C#N)c1-c1ccc2c(c1)OCO2
16,< 80%,N#Cc1c(NCc2ccccc2)nc(SCc2csc(-c3ccc(Cl)cc3)n2)nc1-c1ccc2c(c1)OCO2
17,> 80%,N#Cc1c(N)nc(SCc2csc(-c3ccc(C(F)(F)F)cc3)n2)nc1-c1ccc2c(c1)OCO2
18,> 80%,CNc1nc(SCc2csc(-c3ccc(Cl)cc3)n2)cc(-c2ccc3c(c2)OCO3)c1C#N

row,inhibition,Structure (SMILES)
1,> 80%,N#Cc1c(N)nc(SCc2ccccc2[N+](=O)[O-])nc1-c1ccccc1
2,> 80%,COc1ccc(-c2c(C#N)c(N)nc(SCc3csc(-c4cccc(F)c4)n3)c2C#N)cc1
3,> 80%,COc1ccc(-c2c(C#N)c(N)nc(SCc3csc(-c4ccccc4F)n3)c2C#N)cc1
4,> 80%,COc1ccc(-c2c(C#N)c(N)nc(SCc3coc(-c4ccc(Cl)cc4)n3)c2C#N)cc1
5,< 80%,CC(=O)Nc1ccc(-c2nc(SCc3cccc(CCC(=O)N4CCN(CCCCN5CCC(C)CC5)CC4)n3)nc(N)c2C#N)cc1
6,< 80%,Cc1ccc(-c2nc(SCc3csc(-c4ccc(Cl)cc4)n3)nc(N)c2C#N)cc1
7,> 80%,Cc1ccc(-c2nc(CSc3nc(N)c(C#N)c(-c4ccc(O)cc4)c3C#N)cs2)cc1
8,> 80%,N#Cc1c(N)nc(SCc2coc(-c3ccc(Cl)cc3)n2)c(C#N)c1-c1ccc(O)cc1
9,< 80%,CC(C)(C)Nc1nc(SCc2csc(-c3ccc(Cl)cc3)n2)nc(-c2ccc3c(c2)OCO3)c1C#N
10,> 80%,COc1ccc(-c2c(C#N)c(N)nc(SCc3coc(-c4ccc(F)cc4)n3)c2C#N)cc1
11,> 80%,N#Cc1c(N)nc(SCc2csc(N3CCOCC3)n2)c(C#N)c1-c1ccc(O)cc1
12,< 80%,COc1ccc(-c2nc(SCc3csc(-c4ccc(Cl)cc4)n3)nc(N)c2C#N)cc1
13,> 80%,N#Cc1c(N)nc(SCc2csc(-c3ccc([N+](=O)[O-])cc3)n2)nc1-c1ccc2c(c1)OCO2
14,> 80%,N#Cc1c(N)nc(SCc2csc(-c3ccccc3Cl)n2)nc1-c1ccc2c(c1)OCO2
15,> 80%,C#CCNc1nc(SCc2csc(-c3ccc(Cl)cc3)n2)cc(-c2ccc3c(c2)OCO3)c1C#N
16,> 80%,CN(C)c1ccc(-c2nc(SCc3csc(-c4ccc(Cl)cc4)n3)nc(N)c2C#N)cc1
17,> 80%,N#Cc1c(N)nc(SCc2ccccc2[N+](=O)[O-])nc1-c1ccc2c(c1)OCO2
18,< 80%,N#Cc1c(NCCCc2ccccc2)nc(SCc2csc(-c3ccc(Cl)cc3)n2)nc1-c1ccc2c(c1)OCO2
